For 30 compounds, inhibition, IC50 and Ratio results are on record in ChEMBL document CHEMBL1759883, “Synthesis and biological evaluation of indazole derivatives” (Eur J Med Chem, 2011).

For assay [1], the target named is Nitric oxide synthase, inducible (Rattus norvegicus) (UniProt Q06518). Briefly: Inhibition of iNOS in LPS-stimulated Wistar rat lung assessed as inhibition of [3H]L-arginine to [3H]L-citrulline conversion at 1 mM by liquid scintillation counting. The method in brief: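 Lungs from male Wistar rats (220–250 g) taken 6 h after i.v. LPS (10 mg/kg in saline), homogenized in Tris buffer pH 7.6 with protease inhibitors, and spun at 2500g. The supernatant was incubated 30 min at 37 °C with 10 µM L-arginine plus 40 nM L-³H-arginine, cofactors, 0.75 mM NADPH (final) and 10 mM EDTA. ³H-citrulline was isolated on Dowex-50W; compounds at 1 mM.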

In assay [2] the target is Nitric oxide synthase 1 (Rattus norvegicus) (UniProt P29476). Briefly: Inhibition of nNOS in untreated Wistar rat striata assessed as inhibition of [3H]L-arginine to [3H]L-citrulline conversion at 1 mM by liquid scintillation counting.
The target of a further assay is Nitric oxide synthase 1 (Rattus norvegicus, UniProt P29476). The assay is described as follows: Inhibition of nNOS in untreated Wistar rat striata assessed as inhibition of [3H]L-arginine to [3H]L-citrulline conversion by liquid scintillation counting.
For the next assay, the species on record is Rattus norvegicus. Briefly: Selectivity ratio of inhibition of iNOS in Wistar rat lung to inhibition of nNOS in Wistar rat striata.

pIC50: −log10 of the molar value. Bounds are passed on as bounds.

Sequence of Nitric oxide synthase, inducible (Rattus norvegicus) (Q06518 whole entry): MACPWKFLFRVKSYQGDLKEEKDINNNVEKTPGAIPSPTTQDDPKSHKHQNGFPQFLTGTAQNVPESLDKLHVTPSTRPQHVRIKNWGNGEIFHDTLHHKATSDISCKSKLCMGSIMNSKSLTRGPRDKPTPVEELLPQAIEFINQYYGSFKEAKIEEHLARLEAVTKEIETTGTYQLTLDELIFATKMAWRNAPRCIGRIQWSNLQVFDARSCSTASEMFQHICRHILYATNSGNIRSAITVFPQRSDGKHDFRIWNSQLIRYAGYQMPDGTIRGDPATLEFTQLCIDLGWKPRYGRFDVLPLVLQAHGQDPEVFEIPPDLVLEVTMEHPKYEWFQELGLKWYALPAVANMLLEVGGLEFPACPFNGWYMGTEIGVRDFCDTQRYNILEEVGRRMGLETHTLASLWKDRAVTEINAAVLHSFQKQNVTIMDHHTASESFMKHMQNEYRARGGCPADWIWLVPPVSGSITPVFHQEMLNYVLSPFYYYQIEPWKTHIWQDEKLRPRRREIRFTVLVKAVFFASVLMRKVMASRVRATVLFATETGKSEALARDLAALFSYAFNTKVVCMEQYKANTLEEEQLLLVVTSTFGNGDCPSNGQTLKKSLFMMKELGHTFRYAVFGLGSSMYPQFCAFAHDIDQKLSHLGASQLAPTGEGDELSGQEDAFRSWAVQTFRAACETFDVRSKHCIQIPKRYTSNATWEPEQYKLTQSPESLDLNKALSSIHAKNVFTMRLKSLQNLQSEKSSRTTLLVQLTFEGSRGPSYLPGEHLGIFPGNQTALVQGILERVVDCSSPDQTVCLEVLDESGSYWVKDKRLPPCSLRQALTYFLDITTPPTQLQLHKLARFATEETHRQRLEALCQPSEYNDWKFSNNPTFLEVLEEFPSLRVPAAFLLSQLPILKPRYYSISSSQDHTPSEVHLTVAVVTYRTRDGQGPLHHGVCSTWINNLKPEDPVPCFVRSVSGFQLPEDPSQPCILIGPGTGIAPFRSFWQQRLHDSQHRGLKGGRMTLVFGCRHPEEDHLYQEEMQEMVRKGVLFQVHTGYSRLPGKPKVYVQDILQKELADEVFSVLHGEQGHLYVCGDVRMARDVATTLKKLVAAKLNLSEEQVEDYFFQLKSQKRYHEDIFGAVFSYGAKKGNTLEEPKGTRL
Sequence of Nitric oxide synthase 1 (Rattus norvegicus) (P29476 whole entry): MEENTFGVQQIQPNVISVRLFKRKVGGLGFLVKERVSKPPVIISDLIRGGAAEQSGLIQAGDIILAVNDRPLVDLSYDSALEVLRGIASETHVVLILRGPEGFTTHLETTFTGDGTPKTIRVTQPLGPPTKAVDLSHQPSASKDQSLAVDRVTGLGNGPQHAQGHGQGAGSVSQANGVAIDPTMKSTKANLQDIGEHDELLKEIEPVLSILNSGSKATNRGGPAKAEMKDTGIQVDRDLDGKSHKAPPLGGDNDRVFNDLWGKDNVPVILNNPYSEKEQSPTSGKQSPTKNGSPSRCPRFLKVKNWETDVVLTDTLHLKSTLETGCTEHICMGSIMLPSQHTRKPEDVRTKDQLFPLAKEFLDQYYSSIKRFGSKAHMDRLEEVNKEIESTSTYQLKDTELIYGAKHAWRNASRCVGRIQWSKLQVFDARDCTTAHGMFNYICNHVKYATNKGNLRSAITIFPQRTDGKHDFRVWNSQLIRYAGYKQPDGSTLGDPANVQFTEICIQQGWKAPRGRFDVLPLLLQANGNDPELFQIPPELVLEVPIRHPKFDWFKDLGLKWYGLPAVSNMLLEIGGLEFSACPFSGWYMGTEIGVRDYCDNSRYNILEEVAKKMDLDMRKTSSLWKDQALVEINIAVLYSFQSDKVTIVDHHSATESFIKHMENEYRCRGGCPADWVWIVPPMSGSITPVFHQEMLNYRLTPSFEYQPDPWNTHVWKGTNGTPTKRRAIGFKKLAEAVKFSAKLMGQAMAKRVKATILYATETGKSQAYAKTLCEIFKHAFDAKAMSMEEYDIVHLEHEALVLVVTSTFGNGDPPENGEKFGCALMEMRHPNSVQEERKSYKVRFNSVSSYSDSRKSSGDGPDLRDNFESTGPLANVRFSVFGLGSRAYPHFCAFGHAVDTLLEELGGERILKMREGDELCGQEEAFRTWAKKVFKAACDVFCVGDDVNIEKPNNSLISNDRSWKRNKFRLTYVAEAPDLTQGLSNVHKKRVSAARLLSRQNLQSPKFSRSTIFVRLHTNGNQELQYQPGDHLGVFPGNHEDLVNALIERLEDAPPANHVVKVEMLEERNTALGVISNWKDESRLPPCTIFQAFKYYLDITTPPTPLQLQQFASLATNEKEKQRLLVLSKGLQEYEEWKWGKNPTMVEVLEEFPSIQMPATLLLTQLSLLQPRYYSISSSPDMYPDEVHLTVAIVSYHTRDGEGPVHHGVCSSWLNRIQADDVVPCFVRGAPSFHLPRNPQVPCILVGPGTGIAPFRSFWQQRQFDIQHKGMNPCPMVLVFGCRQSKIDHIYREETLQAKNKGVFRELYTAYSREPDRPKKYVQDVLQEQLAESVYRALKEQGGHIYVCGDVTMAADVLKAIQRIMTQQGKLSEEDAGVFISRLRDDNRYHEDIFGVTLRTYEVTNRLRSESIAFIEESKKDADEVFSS
Sequence of Nitric oxide synthase 1 (P29476 whole entry): as above

By inhibition is commonly meant the relative decrease from the control value, in per cent. For the compound `c1ccc2[nH]ncc2c1`, the inhibition in assay [1] amounted to 45%; in assay [2], 11.2%.

For the compound `COc1cccc2c[nH]nc12`, the inhibition in assay [1] is 70%.

For `Oc1n[nH]c2ccccc12`, the inhibition in assay [1] is 55.1%; in assay [2], 31.4%.

For `Cc1n[nH]c2ccccc12`, the inhibition in assay [1] worked out at 77.4%; in assay [2], 33.7%.

For the compound `Cc1n[nH]c2c(F)c(F)c([N+](=O)[O-])cc12`, the inhibition in assay [1] came out at 95.6%; in assay [2] it was 85.4%.

In the case of `COC(=O)c1c(F)c(F)c(F)c2c(O)n[nH]c12`, the inhibition was found to be 49.6% in assay [1] and 5.1% in assay [2].

As usually defined, the pIC50 is the IC50 on a negative log10 scale, so that one unit is a factor of ten. Turning to `O=c1[nH][nH]c2ccccc12`, the pIC50 at Nitric oxide synthase 1 was less than 3.00.

As to `CCOC(=O)c1c(F)c(F)c2c(O)n[nH]c2c1F`, the figures for the inhibition in assay [1] and in assay [2] were 53.5% and 10.2%, respectively.

For the compound `Fc1c(F)c(F)c(-c2n[nH]c3c(F)c(F)c(F)c(F)c23)c(F)c1F`, the Ratio in the assay filed under Rattus norvegicus is 10.

As for `Oc1n[nH]c2cc(F)cc(F)c12`, the figures for the inhibition in assay [1] and in assay [2] were 48.1% and 11.1%, respectively.

For the compound `O=[N+]([O-])c1c(F)cc(F)c2c(O)n[nH]c12`, the Ratio in the assay listed under Rattus norvegicus was determined as 6. Moreover, the figures for the inhibition in assay [1] and in assay [2] were 91% and 14.9%, respectively.

Take `Cc1n[nH]c2c([N+](=O)[O-])c(F)cc(F)c12`: the inhibition in assay [1] was found to be 92%; in assay [2], 90%.

With `Cc1n[nH]c2c(F)c(F)ccc12`, the inhibition was found to be 69.2% in assay [1] and 58.4% in assay [2].

Take `O=C(O)c1c(F)c(F)c(F)c2c(O)n[nH]c12`: the figures for the inhibition in assay [1] and in assay [2] were 40.7% and 11.1%, respectively.

For `Cc1n[nH]c2cc(F)cc(F)c12`, the results for the inhibition in assay [1] and in assay [2] were 74.3% and 52.1%, respectively.

As to `O=C(O)c1c(F)c(F)c2c(O)n[nH]c2c1F`, the inhibition in assay [1] stood at 42%; in assay [2] it was 5.4%.

For `COC(=O)c1c(F)c(F)c(F)c2[nH]nc(O)c12`, the inhibition in assay [1] was 22.6%; in assay [2] it was 6.3%.

`O=C(O)c1c(F)c(F)c2[nH]nc(O)c2c1F`: the figures for the inhibition in assay [1] and in assay [2] were 16.3% and 12.1%, respectively.

In the case of `CCOC(=O)c1c(F)c(F)c(F)c2[nH]nc(O)c12`, the inhibition amounted to 38.7% in assay [1] and 1.2% in assay [2].

Take `COC(=O)c1c(F)c(F)c2c(O)n[nH]c2c1F`: the figures for the inhibition in assay [1] and in assay [2] were 46.2% and 19.7%, respectively.

Regarding `Oc1n[nH]c2c(F)c(F)ccc12`, the figures for the inhibition in assay [1] and in assay [2] were 89.1% and 57.1%, respectively.

Take `Fc1c(F)c(F)c2[nH]ncc2c1F`: the Ratio in the assay filed under Rattus norvegicus came to 2. In addition, the inhibition in assay [1] was found to be 98.7%; in assay [2] it was 43.3%.

In the case of `COC(=O)c1c(F)c(F)c2[nH]nc(O)c2c1F`, the inhibition came to 48.9% in assay [1] and 13.3% in assay [2].

Consider `FC(F)(F)c1n[nH]c2ccccc12`, for which the inhibition in assay [1] is 80.1%; in assay [2] it was 69.9%.

With `O=C(O)c1c(F)c(F)c(F)c2[nH]nc(O)c12`, the Ratio in the assay filed under Rattus norvegicus worked out at 35. The inhibition stood at 62.6% in assay [1] and 1.8% in assay [2].

On to `N#Cc1cccc2cn[nH]c12`, for which the inhibition in assay [1] worked out at 80%; in assay [2] it was 88%.

On to `CCOC(=O)c1c(F)c(F)c2[nH]nc(O)c2c1F`, for which the inhibition in assay [1] worked out at 51.8%; in assay [2] it was 2.5%.

Consider `CCc1n[nH]c2ccccc12`, for which the inhibition in assay [2] amounted to 18.8%.

For `CCOC(=O)c1c(F)c(F)c(F)c2c(O)n[nH]c12`, the inhibition in assay [1] was determined as 43.7%; in assay [2], 5.6%.

In the case of `O=[N+]([O-])c1cccc2c(O)n[nH]c12`, the inhibition came out at 8.2% in assay [1] and 18.9% in assay [2].
